The values that follow come from ChEMBL document CHEMBL5357024, “MDM2 Antagonist Idasanutlin Reduces HDAC1/2 Abundance and Corepressor Partners but Not HDAC3” (ACS Med Chem Lett, 2024).

Common to all, as to assay type: cell-based
Assay [1] addresses T1, Paired amphipathic helix protein Sin3a (Homo sapiens) (UniProt Q96ST3).
T1 sequence (whole entry): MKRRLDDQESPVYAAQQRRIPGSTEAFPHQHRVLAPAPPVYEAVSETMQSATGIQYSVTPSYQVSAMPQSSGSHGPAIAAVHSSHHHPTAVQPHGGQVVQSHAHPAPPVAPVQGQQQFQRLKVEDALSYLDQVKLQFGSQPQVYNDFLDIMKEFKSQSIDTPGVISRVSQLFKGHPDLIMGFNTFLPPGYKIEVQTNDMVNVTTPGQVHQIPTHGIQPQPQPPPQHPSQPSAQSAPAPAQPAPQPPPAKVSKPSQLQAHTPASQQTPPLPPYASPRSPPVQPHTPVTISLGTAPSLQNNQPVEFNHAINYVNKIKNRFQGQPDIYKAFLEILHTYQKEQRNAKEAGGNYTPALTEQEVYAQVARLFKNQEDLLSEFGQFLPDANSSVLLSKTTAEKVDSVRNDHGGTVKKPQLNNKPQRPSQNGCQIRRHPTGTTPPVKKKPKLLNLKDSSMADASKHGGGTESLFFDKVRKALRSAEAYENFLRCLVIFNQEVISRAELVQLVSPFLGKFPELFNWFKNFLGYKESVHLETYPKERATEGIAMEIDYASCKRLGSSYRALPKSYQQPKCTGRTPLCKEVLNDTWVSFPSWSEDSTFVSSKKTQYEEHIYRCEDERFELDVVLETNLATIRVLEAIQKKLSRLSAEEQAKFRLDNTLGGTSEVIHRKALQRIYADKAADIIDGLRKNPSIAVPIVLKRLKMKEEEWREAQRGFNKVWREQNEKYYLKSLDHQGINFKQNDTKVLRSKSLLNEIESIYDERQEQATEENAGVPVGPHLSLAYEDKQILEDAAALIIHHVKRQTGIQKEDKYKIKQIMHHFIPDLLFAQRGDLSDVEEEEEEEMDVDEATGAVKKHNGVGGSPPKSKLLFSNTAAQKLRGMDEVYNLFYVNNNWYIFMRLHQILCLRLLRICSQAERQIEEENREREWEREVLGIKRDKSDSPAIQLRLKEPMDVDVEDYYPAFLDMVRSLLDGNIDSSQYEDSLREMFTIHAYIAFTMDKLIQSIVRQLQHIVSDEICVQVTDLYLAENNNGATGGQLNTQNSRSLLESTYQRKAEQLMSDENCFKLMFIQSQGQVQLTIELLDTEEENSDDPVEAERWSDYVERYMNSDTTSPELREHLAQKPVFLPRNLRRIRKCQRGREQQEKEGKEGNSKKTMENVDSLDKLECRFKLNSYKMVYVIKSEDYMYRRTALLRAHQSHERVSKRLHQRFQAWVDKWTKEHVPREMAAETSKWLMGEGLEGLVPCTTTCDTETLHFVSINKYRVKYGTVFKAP
Kind of assay: Induction of SIN3A degradation in human HCT-116 cells assessed as reduction in SIN3A abundance by measuring remaining activity at 2.5 uM measured after 24 hrs by Western blot analysis (reference value: 100%). A digest of the protocol:
(§1)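 HCT116 cells seeded in six-well plates for 24 h, then exposed 24 h to compound (0.01–10 μM) or DMSO in fresh medium. Lysis in Tris-HCl/NaCl/NP-40/Triton X-100 with protease inhibitor. Bradford-normalised 30 μg protein per lane. Quantitative Western blot used specific HDAC1, HDAC2, HDAC3, LSD1 or Sin3a antibodies with IRDye secondaries. Abundance compared with DMSO, n = 2 replicates.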
(In general: Immunoblotting shows a protein as a band on a membrane.)

Assay [2] has as its target T2, E3 ubiquitin-protein ligase Mdm2/Histone deacetylase 1 (Homo sapiens) (UniProt Q00987+Q13547). Kind of assay: PROTAC activity at MDM2/HDAC1 in human HCT-116 cells assessed as decrease in HDAC1 abundance by measuring remaining activity at 0.05 uM measured after 24 hrs by Western blot analysis (reference value: 100%). A digest of the protocol: as §1
Assay [3] addresses T2, E3 ubiquitin-protein ligase Mdm2/Histone deacetylase 1 (Homo sapiens). Kind of assay: PROTAC activity at MDM2/HDAC1 in human HCT-116 cells assessed as decrease in HDAC1 abundance by measuring remaining activity at 10 uM measured after 24 hrs by Western blot analysis (reference value: 100%). A digest of the protocol: as §1
The target in assay [4] is T1, Paired amphipathic helix protein Sin3a (Homo sapiens). The experiment in a line: Induction of SIN3A degradation in human HCT-116 cells assessed as reduction in SIN3A abundance by measuring remaining activity at 5 uM measured after 24 hrs by Western blot analysis (reference value: 100%). Put shortly:
as §1

For assay [5] the target is unchanged. The experiment in a line: Induction of SIN3A degradation in human HCT-116 cells assessed as reduction in SIN3A abundance by measuring remaining activity at 0.5 uM measured after 24 hrs by Western blot analysis (reference value: 100%). A digest of the protocol:
as §1

Assay [6] shares this target. The experiment in a line: Induction of SIN3A degradation in human HCT-116 cells assessed as reduction in SIN3A abundance by measuring remaining activity at 0.25 uM measured after 24 hrs by Western blot analysis (reference value: 100%). A digest of the protocol:
as §1

The target of assay [7] is Lysine-specific histone demethylase 1A (Homo sapiens) (UniProt O60341). Kind of assay: Induction of LSD1 degradation in human HCT-116 cells assessed as reduction in LSD1 abundance by measuring remaining activity at 1 uM measured after 24 hrs by Western blot analysis (reference value: 100%). A digest of the protocol:
as §1

Assay [8] has as its target T3, E3 ubiquitin-protein ligase Mdm2/Histone deacetylase 3 (Homo sapiens) (UniProt Q00987+O15379). The experiment in a line: PROTAC activity at MDM2/HDAC3 in human HCT-116 cells assessed as reduction in HDAC3 abundance by measuring remaining activity at 0.5 uM measured after 24 hrs by Western blot analysis. A digest of the protocol: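 HCT116 cells in DMEM with 10% FBS and glutamine/penicillin/streptomycin at 37 °C, 5% CO2. Seeded 4 × 10^5 cells/well, after 24 h treated 24 h with DMSO or compound in fresh medium. Lysed in Tris-HCl/NaCl/NP-40/Triton X-100 buffer with protease inhibitor, Bradford-quantified, 30 μg protein per lane. Quantitative Western blot with specific HDAC1/2/3 antibodies, IRDye secondaries, infrared imaging, versus DMSO. n = 2 replicates.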

Assay [9] has as its target Lysine-specific histone demethylase 1A (Homo sapiens) (UniProt O60341). The experiment in a line: Induction of LSD1 degradation in human HCT-116 cells assessed as reduction in LSD1 abundance by measuring remaining activity at 0.1 uM measured after 24 hrs by Western blot analysis (reference value: 100%). Put shortly: as §1
Assay [10] addresses T1, Paired amphipathic helix protein Sin3a (Homo sapiens). Kind of assay: Induction of SIN3A degradation in human HCT-116 cells assessed as reduction in SIN3A abundance by measuring remaining activity at 10 uM measured after 24 hrs by Western blot analysis (reference value: 100%). A digest of the protocol:
as §1

In assay [11] the target is T3, E3 ubiquitin-protein ligase Mdm2/Histone deacetylase 3 (Homo sapiens). Kind of assay: PROTAC activity at MDM2/HDAC3 in human HCT-116 cells assessed as reduction in HDAC3 abundance by measuring remaining activity at 0.01 uM measured after 24 hrs by Western blot analysis. A digest of the protocol:
as §1

In assay [12] the target is T1, Paired amphipathic helix protein Sin3a (Homo sapiens). The experiment in a line: Induction of SIN3A degradation in human HCT-116 cells assessed as reduction in SIN3A abundance by measuring remaining activity at 0.025 uM measured after 24 hrs by Western blot analysis (reference value: 100%). Put shortly: as §1
In assay [13] the target is Lysine-specific histone demethylase 1A (Homo sapiens) (UniProt O60341). The experiment in a line: Induction of LSD1 degradation in human HCT-116 cells assessed as reduction in LSD1 abundance by measuring remaining activity at 10 uM measured after 24 hrs by Western blot analysis (reference value: 100%). Put shortly: as §1

T2 sequence (Q00987 whole entry, looked up): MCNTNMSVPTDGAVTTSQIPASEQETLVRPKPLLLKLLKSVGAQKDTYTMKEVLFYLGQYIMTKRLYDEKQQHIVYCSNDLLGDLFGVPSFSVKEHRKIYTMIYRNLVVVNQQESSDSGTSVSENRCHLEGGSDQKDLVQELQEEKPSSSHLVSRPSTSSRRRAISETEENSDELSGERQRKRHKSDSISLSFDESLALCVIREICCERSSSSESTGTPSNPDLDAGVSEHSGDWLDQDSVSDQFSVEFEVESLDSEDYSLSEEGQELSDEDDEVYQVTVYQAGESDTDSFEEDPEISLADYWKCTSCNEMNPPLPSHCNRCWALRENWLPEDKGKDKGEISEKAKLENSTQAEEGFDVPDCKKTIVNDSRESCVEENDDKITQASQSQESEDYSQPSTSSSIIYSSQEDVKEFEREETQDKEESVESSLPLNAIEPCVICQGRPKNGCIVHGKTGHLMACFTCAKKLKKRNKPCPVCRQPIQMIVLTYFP
T2 sequence (Q13547 whole entry, looked up): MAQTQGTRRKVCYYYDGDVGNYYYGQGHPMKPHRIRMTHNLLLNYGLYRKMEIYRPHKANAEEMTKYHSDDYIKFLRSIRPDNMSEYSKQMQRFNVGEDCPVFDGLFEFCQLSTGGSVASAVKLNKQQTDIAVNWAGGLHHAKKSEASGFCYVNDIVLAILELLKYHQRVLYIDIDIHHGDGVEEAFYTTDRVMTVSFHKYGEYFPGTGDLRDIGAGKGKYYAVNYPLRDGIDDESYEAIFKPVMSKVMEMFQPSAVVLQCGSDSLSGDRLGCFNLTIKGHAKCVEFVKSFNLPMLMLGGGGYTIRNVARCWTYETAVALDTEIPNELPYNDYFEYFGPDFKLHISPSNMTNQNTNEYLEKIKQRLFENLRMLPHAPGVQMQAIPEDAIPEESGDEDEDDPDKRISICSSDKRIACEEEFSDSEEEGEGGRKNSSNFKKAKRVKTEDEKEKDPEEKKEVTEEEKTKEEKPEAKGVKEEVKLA
T3 sequence (O15379 whole entry, looked up): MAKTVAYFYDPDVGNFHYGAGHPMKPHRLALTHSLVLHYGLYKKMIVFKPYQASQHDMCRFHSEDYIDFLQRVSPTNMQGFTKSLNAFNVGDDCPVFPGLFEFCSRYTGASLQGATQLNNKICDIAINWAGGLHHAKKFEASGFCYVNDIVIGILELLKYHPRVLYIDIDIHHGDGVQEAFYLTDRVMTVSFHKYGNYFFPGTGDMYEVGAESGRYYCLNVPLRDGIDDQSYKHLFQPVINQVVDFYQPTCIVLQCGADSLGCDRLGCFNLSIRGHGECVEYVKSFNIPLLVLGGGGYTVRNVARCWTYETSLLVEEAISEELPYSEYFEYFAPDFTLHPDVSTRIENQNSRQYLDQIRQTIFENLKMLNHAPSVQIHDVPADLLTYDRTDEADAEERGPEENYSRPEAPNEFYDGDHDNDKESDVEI
T3 sequence (Q00987 whole entry, looked up): as the sequence (Q00987 whole entry, looked up) above

For `COc1cc(C(=O)NCCOCCOCCOCCOCCC(=O)Nc2ccc(C(=O)Nc3ccccc3N)cc2)ccc1NC(=O)[C@@H]1N[C@@H](CC(C)(C)C)[C@](C#N)(c2ccc(Cl)cc2F)[C@H]1c1cccc(Cl)c1F`, the Activity in assay [1] is 57%; in assay [2], 88%; in [3] it was 36%; in [4], 53%; in assay [5] it was 79%; in [6] it was 92%. For the same molecule, the Activity amounted to 81% in assay [7]; 106% in assay [8]; 104% in assay [9]; 45% in [10]; 98% in [11]; 100% in [12]. Further, the Activity in [13] came out at 65%.
